From ChEMBL document CHEMBL4251655 (Eur J Med Chem, 2018)
pIC50: −log10 of the molar value.

Assays:
[1] = target: T1, Mitogen-activated protein kinase kinase kinase 5 (Homo sapiens, UniProt Q99683); assay: Inhibition of recombinant full length human ASK1 expressed in HEK293/AP1-Luc cells assessed as reduction in p38 phosphorylation after 18 hrs by HTRF assay; type: cell-based
T1 sequence (Q99683 whole entry): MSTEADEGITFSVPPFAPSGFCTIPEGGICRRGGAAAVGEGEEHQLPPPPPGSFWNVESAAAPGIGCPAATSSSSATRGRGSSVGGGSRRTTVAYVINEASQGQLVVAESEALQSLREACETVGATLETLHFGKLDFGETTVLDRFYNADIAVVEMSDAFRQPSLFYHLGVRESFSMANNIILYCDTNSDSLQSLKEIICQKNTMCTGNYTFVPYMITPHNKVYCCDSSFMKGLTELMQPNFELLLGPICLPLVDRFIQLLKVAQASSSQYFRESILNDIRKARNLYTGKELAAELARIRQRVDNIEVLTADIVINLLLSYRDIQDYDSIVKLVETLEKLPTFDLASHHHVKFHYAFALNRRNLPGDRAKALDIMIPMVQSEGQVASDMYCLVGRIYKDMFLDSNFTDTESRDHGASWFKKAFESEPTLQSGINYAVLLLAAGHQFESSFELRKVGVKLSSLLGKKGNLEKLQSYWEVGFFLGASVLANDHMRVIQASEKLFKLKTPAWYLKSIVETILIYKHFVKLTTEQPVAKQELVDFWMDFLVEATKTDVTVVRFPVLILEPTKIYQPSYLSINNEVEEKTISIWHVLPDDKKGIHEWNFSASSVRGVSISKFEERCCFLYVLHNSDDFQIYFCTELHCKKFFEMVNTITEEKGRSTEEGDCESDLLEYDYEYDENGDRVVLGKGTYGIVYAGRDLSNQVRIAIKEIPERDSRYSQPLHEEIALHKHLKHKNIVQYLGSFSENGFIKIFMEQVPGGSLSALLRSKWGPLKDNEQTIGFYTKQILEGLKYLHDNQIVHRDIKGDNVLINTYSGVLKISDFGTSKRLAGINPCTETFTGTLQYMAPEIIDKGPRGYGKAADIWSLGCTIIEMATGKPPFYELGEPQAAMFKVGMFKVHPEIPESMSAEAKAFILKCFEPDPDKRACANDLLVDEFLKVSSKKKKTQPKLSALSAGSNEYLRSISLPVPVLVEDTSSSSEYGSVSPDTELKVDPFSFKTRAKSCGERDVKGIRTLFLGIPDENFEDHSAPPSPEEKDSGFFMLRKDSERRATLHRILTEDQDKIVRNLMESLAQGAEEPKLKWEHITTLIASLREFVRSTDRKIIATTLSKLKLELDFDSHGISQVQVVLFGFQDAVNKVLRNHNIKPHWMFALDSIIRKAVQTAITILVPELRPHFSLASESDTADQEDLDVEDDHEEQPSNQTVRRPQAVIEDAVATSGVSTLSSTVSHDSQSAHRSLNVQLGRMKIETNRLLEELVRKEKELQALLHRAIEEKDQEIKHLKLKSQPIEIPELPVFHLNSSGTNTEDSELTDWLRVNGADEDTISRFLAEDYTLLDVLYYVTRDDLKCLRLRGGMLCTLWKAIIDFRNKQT
Procedure, shortened: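 HEK293/AP-1luc cells stably overexpressing wild-type human full-length ASK1 (constitutively active, no stimulus), seeded at 25K cells/well, held 8 h at 37 °C, then switched to Optimem with Geneticin. Compound dilution series added (final DMSO 0.5%) for 18 h at 37 °C, 5% CO2. Cells lysed 1 h at room temperature; phospho-p38 read by HTRF after overnight (18 h) detection. Mean of at least two determinations.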

[2] = Permeability of the compound in RRCK cells; type: ADME, cell-based, Canis lupus familiaris, MDCKII-LE; details: dog, MDCK; read-out: permeability
[3] = target: T1, Mitogen-activated protein kinase kinase kinase 5; assay: Inhibition of recombinant full length human GST-tagged ASK1 expressed in baculovirus expression system using STK3 peptide substrate preincubated for 15 mins followed by substrate addition measured after 90 mins in presence of 1 mM ATP by HTRF assay
Procedure, shortened: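 Full-length recombinant human ASK1 (3 nM final) in kinase buffer with 5 mM MgCl2 and 1 mM DTT, preincubated with compound 15 min at 25 °C. Reaction started with ATP (1 mM) and STK3 peptide (1 µM final), run 90 min at room temperature, 2% DMSO. Stopped with EDTA detection mix, HTRF read after 2 h. Kiapp fitted by Morrison or competitive equation, converted to IC50 by Cheng-Prusoff using ATP Km 48 µM. Mean of at least two determinations.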

[4] = Lipophilicity, log D at pH 7.4 by shake flask method; details: buffer

| pIC50 [1] | Papp [2] | pIC50 [3] | logD [4] | SMILES |
| --- | --- | --- | --- | --- |
| 6.57 | 9.8 ×10⁻⁶ cm/s | 8.62 | 1.8 | CNC(=O)c1ccc(OC)c(C(=O)Nc2cccc(-c3nncn3C(C)C)n2)c1 |
|  |  | 7.14 | 1.7 | CCS(=O)(=O)Nc1cccc(C(=O)Nc2cccc(-c3nncn3C(C)C)n2)c1 |
| 7.39 | 5.6 ×10⁻⁶ cm/s | 9.49 | 2.2 | CCS(=O)(=O)Nc1ccc(OC)c(C(=O)Nc2cccc(-c3nncn3C(C)C)n2)c1 |

Continued, compound first:

| SMILES | pIC50 [1] | Papp [2] | pIC50 [3] | logD [4] |
| --- | --- | --- | --- | --- |
| CC(C)n1cnnc1-c1cccc(NC(=O)c2cccc(C(N)=O)c2)n1 |  |  | 6.24 |  |
| CC(C)n1cnnc1-c1cccc(NC(=O)c2cccc(-c3ncc[nH]3)c2)n1 |  |  | 6.77 | 2.4 |
